Sampled rows, rich in hits. Any-hit rate of the full collection: about 1.9%.
STEP inh: STEP phosphatase inhibitors, primary screen, biochemical, fluorescence intensity, uHTS. recombinant STEP, OMFP fluorogenic substrate. inhibition, % at 20 µM. actives 0.25% (n = 360,000). AID 588621, 2011;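 active = inhibition at 20 µM, scaled per plate between control wells, above about 37%, limit read from the data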;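 note: 0% = DMSO with enzyme and substrate and 100% = substrate only without enzyme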
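Also added – OMFP at 25 µM · Test system – STEP tyrosine phosphatase · Technique – FITC-channel fluorescence of OMFP product · Schedule – 20 min at room temperature, dark · Evaluation – control-normalized % inhibition with plate pattern correction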
PP5 primary: PP5 phosphatase inhibitors, primary screen, biochemical, fluorescence; actives 0.18% (n = 320,000); Serine/threonine-protein phosphatase 5 (Homo sapiens), P53041; inhibition, % at 6.7 µM; purified PP5c, OMFP substrate fluorescence;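 active = inhibition above the campaign's mean inhibition across all tested compounds plus 3 SD, cut at about 9.5% in these data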;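 note: 0% = DMSO only and 100% = 100 µM cantharidin control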
LMPTP block: LMPTP phosphatase inhibitors, primary screen, biochemical, fluorescence intensity, uHTS; Low molecular weight phosphotyrosine protein phosphatase (Homo sapiens), P24666; recombinant LMPTP-A, OMFP fluorogenic substrate; inhibition, % at 20 µM; actives 0.22% (n = 360,000);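 active = compounds that cut the enzyme signal by at least half of the control window in the single-dose screen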;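 note: plate controls were DMSO wells with enzyme plus substrate for no effect and substrate without enzyme for full effect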
Target sequence (P24666 whole entry, looked up): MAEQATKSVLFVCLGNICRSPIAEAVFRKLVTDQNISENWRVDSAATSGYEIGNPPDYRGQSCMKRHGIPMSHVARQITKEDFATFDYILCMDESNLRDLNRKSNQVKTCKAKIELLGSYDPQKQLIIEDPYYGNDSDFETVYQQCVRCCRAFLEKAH
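Test system: LMPTP-A phosphatase enzyme. Amount: LMPTP-A at 0.625 nM final in the reaction. Reagent: OMFP substrate, 400 µM final. Times: 50 min at room temperature. Signal: endpoint fluorescence intensity from OMFP dephosphorylation. Read-out basis: % inhibition. Benchmarks: no-enzyme and uninhibited controls.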
Scp1 inh: Scp-1 phosphatase inhibitors, primary screen, biochemical, colorimetric, uHTS. actives 0.88% (n = 340,000). Recombinant Scp1, phosphopeptide, malachite green phosphate absorbance. Carboxy-terminal domain RNA polymerase II polypeptide A small phosphatase 1 (Homo …. inhibition, % at 20 µM;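 active = inhibition above about 50% at 20 µM, limit read from the data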;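 note: plate controls were DMSO wells with enzyme for no effect and wells lacking enzyme for full effect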
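Test system: SCP-1 catalytic domain; Buffer or medium: Acidic Tris acetate buffer with magnesium and detergent; Also added: Phosphorylated 17-residue peptide substrate; Compound: single 20 µM dose, 1% DMSO; Schedule: enzyme reaction 45 min at room temperature, colour 5 min, stabilisation 30 min; Signal: Phosphate-binding colour reagent, absorbance read at 630 nm.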
PP1 counter: PP1-alpha phosphatase inhibitors, primary screen, counter-screen for PP5 inhibitor project, biochemical, fluorescence, OMFP substrate, single point. purified PP1alpha. inhibition, % at 6.7 µM. actives 0.9% (n = 320,000). AID 2235, 2010;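 active = inhibition above the mean inhibition of all tested compounds plus 3 SD, computed separately for each screening campaign, cut at about 15% in these data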
Target sequence (P62136 whole entry, looked up): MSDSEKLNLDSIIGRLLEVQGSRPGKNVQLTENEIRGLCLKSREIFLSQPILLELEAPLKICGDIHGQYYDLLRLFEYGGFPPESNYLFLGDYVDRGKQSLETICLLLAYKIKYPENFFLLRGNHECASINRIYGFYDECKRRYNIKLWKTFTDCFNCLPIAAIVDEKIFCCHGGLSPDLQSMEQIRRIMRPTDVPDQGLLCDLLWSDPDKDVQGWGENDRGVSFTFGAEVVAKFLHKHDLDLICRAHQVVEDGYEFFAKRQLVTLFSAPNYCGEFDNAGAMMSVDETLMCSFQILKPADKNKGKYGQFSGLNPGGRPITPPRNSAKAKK
Scp1 confirm: Scp-1 phosphatase inhibitors, retest, confirmation, biochemical, colorimetric, single concentration; actives 61% (n = 2,500); recombinant SCP-1 catalytic domain, phosphate release, malachite green absorbance; inhibition, % at 20 µM; shares compounds with Scp1 inh;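 note: plate controls were DMSO with enzyme for no effect and buffer wells lacking enzyme for full effect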
Scp-1 MG ctr: colorimetric readout interference by compounds, confirmation, artefact control for Scp-1 inhibitor project, biochemical, single concentration | Colorimetric interference counterscreen, malachite green absorbance 630 nm | shares compounds with Scp1 inh | 2,500 tested, under 10 active | apparent inhibition (interference), % at 20 µM | AID 540313, 2011;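 note: compounds added after enzyme reaction finished so only phosphate colour detection is probed; plate controls were DMSO wells with completed Scp-1 reaction for no effect and substrate wells lacking enzyme for full effect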
Scp1 DSF: Scp-1 binding by thermal shift, confirmation, orthogonal assay for Scp-1 inhibitor project, biophysical, differential scanning fluorimetry; AID 540329, 2011; Recombinant SCP1, Sypro Orange thermal shift Tm; thermal shift relative to vanadate control, % at 40 µM; shares compounds with Scp1 inh; actives 25% (n = 1,500);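 active = substances whose mean melting-temperature shift, as a percentage of the reference inhibitor's shift, reaches about 5.3%, limit read from the data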;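 note: 0% = Tm of DMSO wells and 100% = Tm with sodium orthovanadate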
An asterisk follows results filed as active.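 Rule for the calls, unless noted: active = inhibition of at least 30% at 20 µM; inactive = the rest.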

For COc1ccccc1NC(=O)c1sc(Cl)nc1C the results were STEP inh 7, PP5 primary 0, LMPTP block 1, Scp1 inh -4 and PP1 counter -5.
For O=S(=O)(c1ccc2ccccc2c1)N1CCCCCC1 the results were STEP inh 0, PP5 primary 5, LMPTP block 1, Scp1 inh -13 and PP1 counter -1.
`CCCN1CCC(NC(=S)Nc2ccc(OC)c(OC)c2)CC1` gave STEP inh 10, PP5 primary 0, LMPTP block -2, Scp1 inh -1 and PP1 counter 5.
`COc1ccc(CN2CC(C(=O)NCCCOC(C)C)CC2=O)cc1` (stereo not drawn) gave STEP inh 0, PP5 primary -3, LMPTP block -3, Scp1 inh -13, PP1 counter -6, Scp1 confirm -6 and Scp-1 MG ctr -7.
`O=C(Nc1cccc(C(=O)N2CCCCC2)c1)C1CCC1` gave STEP inh 2, LMPTP block -2 and Scp1 inh -8.
Screening Cn1c(=O)c(NC(=O)c2ccccc2)c2n(c1=S)CCCCC2 returned STEP inh -2, PP5 primary -2, LMPTP block -1, Scp1 inh 55*, PP1 counter 1, Scp1 confirm 36*, Scp-1 MG ctr -14 and Scp1 DSF -20.
CCn1c(CNC(=O)COc2ccc(C(C)C)cc2)nnc1SCC(=O)Nc1cc(F)ccc1C was read as STEP inh -2, PP5 primary 0, LMPTP block -1, Scp1 inh 85*, PP1 counter 0, Scp1 confirm 46*, Scp-1 MG ctr -17 and Scp1 DSF -6.
`CC(=O)Nc1ccc(S(=O)(=O)NCCC(=O)OCC(=O)N2CCN(C(=O)c3ccco3)CC2)cc1` gave STEP inh 0, PP5 primary 0, LMPTP block -2, Scp1 inh 77*, PP1 counter -4, Scp1 confirm 66*, Scp-1 MG ctr -17 and Scp1 DSF 5.9*.
For O=C(Cc1ccc(S(=O)(=O)N2CCOCC2)s1)Nc1nc2c(s1)CCCC2 the results were STEP inh 21, PP5 primary -8, LMPTP block 15, Scp1 inh 64*, PP1 counter -3, Scp1 confirm 74*, Scp-1 MG ctr -4 and Scp1 DSF 11*.
For O=[N+]([O-])c1cccc2c(S(=O)(=O)N3CCCCC3)cccc12 the results were STEP inh 3, PP5 primary 1, LMPTP block 1, Scp1 inh -6 and PP1 counter 1.
For CCC(C)NC(=O)c1ccc(COc2ccccc2Cl)cc1 (stereo not drawn) the results were STEP inh -2, PP5 primary 5, LMPTP block 2, Scp1 inh -7 and PP1 counter -6.
`O=C(c1ccc(Br)s1)N1CCN(c2ncccn2)CC1` gave STEP inh -7, PP5 primary -2, LMPTP block -1, Scp1 inh 3 and PP1 counter -2.
For CC(O)/C=C/c1cccc[n+]1C (stereo not drawn) the results were STEP inh 0, PP5 primary 4, LMPTP block -10, Scp1 inh 96*, PP1 counter 0, Scp1 confirm 85*, Scp-1 MG ctr -12 and Scp1 DSF -6.
Screening Cc1ccc(S(=O)(=O)CCC(=O)Nc2nc(-c3ccncc3)cs2)cc1 returned STEP inh 8, PP5 primary -2, LMPTP block 2, Scp1 inh -9 and PP1 counter 3.
`COc1ccccc1NC(=O)Cn1ncc2c1-c1ccccc1OC2` gave STEP inh -3, PP5 primary 2, LMPTP block 1, Scp1 inh -11 and PP1 counter 2.
Screening Cc1cc(/C=C(/C#N)c2nc3ccccc3[nH]2)c(C)n1-c1cc(C(=O)O)cc(C(=O)O)c1 returned STEP inh 24, LMPTP block 3, Scp1 inh 59*, Scp1 confirm 53*, Scp-1 MG ctr -8 and Scp1 DSF 4.
Screening CCOC(=O)C1C(C(C)=O)=C(c2ccccc2)c2ccccc2N1S(=O)(=O)C(F)(F)F (stereo not drawn) returned STEP inh 0, LMPTP block 1, Scp1 inh 88*, Scp1 confirm 22 and Scp-1 MG ctr -23.
Nc1cccc2c1C(=O)c1ccc(Cl)cc1C2=O was read as STEP inh 4, LMPTP block 31, Scp1 inh 50*, Scp1 confirm 26 and Scp-1 MG ctr -6.
COc1ccc(/C=C(/C#N)C(=O)Nc2ccccc2C)cc1C(=O)O was read as STEP inh -1, PP5 primary 0, LMPTP block -1, Scp1 inh -3 and PP1 counter -8.
`N#CCC(=O)Nc1ccc(C(=O)OCC(=O)Nc2ccc3ccccc3c2)cc1` gave STEP inh 3, PP5 primary 1, LMPTP block 12, Scp1 inh 52*, PP1 counter 15*, Scp1 confirm 57*, Scp-1 MG ctr -15 and Scp1 DSF 25*.
`COCCOC(=O)c1cc(C(=O)c2cc(Cl)ccc2O)coc1=N` gave STEP inh 0, PP5 primary 3, LMPTP block -1, Scp1 inh 55*, PP1 counter 0, Scp1 confirm -11 and Scp-1 MG ctr -16.
For CCOC(=O)c1ccc2c(c1)n(CC)c(/C=C/Nc1ccccc1)[n+]2CC the results were STEP inh -3, PP5 primary 3, LMPTP block -1, Scp1 inh 62*, PP1 counter 2, Scp1 confirm -10 and Scp-1 MG ctr -11.

From PubChem
